Laboratory results taken from ChEMBL document CHEMBL1148314, “4-(omega-(alkyloxy)alkyl)-1H-imidazole derivatives as histamine H(3) receptor antagonists/agonists” (J Med Chem, 2004).

Tests used:
Histamine H2 receptor = Histamine H2 receptor (Cavia porcellus, UniProt P47747); assay: Functional H2 receptor antagonistic activity in vitro assay on the isolated spontaneously beating guinea-pig right atrium; type: tissue-based, Cardiac atrium; settings: read-out: pA2 (converted)
Method in brief: (§1)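 Isolated guinea-pig tissues, spontaneously beating right atrium for H2 and ileum for H1, tested by standard methods. At least triplicate; values are means.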

Histamine H3 receptor [1] = target: Histamine H3 receptor (Cavia porcellus, UniProt Q9JI35); assay: Functional Histamine H3 receptor antagonistic activity in vitro assay on guinea pig ileum; type: tissue-based; settings: read-out: pA2 (converted)
Chain of Histamine H3 receptor (Cavia porcellus, UniProt Q9JI35) (Q9JI35 whole entry): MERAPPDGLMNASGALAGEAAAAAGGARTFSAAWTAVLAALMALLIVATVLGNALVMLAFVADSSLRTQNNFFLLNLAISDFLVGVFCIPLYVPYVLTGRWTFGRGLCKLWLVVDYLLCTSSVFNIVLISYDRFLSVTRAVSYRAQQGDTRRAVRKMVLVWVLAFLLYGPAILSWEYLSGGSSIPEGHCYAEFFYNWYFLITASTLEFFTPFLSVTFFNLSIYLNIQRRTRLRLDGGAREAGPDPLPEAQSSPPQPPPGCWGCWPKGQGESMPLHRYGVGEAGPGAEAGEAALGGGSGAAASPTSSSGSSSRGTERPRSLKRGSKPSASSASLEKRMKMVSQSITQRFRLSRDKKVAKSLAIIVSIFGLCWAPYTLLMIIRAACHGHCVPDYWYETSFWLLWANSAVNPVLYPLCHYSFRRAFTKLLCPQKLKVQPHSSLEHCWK
Method in brief: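 Guinea-pig ileal longitudinal muscle–myenteric plexus strips at about 7.5 mN in Krebs–Henseleit, 37 °C, 95% O2/5% CO2, mepyramine 1 μM present. Field stimulated at 15 V, 0.5 ms, 0.1 Hz. Cumulative (R)-α-methylhistamine curves (1–1000 nM) recorded before and after antagonist; rightward shift corrected by the shift in daily controls.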

Histamine H1 receptor = Histamine H1 receptor (Cavia porcellus, UniProt P31389); assay: Functional Histamine H1 receptor antagonistic activity in vitro assay on guinea pig ileum; type: tissue-based; settings: read-out: pA2 (converted); method in brief: as §1
Chain of Histamine H1 receptor (P31389 whole entry): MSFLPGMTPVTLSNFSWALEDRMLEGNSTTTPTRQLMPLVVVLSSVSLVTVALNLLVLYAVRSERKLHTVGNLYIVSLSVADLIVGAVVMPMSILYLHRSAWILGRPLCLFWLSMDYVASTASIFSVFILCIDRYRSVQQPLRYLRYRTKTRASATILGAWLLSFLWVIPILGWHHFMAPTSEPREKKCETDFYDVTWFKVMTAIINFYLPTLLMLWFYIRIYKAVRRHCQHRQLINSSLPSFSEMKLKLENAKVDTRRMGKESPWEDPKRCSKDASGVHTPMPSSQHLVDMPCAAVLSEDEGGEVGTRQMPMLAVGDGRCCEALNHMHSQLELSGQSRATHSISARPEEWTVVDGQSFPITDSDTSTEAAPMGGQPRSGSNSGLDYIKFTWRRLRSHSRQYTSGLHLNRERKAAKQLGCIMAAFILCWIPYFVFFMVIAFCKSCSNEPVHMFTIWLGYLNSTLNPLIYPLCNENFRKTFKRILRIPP

Mus musculus = assay: Potency after oral administration in vivo in mice; type: functional
Histamine H3 receptor [2] = target: T1, Histamine H3 receptor (Rattus norvegicus, UniProt Q9QYN8); assay: Functional Histamine H3 receptor antagonistic activity in vitro assay on synaptosomes of rat cerebral cortex; type: subcellular, Brain
T1 sequence (Q9QYN8 whole entry): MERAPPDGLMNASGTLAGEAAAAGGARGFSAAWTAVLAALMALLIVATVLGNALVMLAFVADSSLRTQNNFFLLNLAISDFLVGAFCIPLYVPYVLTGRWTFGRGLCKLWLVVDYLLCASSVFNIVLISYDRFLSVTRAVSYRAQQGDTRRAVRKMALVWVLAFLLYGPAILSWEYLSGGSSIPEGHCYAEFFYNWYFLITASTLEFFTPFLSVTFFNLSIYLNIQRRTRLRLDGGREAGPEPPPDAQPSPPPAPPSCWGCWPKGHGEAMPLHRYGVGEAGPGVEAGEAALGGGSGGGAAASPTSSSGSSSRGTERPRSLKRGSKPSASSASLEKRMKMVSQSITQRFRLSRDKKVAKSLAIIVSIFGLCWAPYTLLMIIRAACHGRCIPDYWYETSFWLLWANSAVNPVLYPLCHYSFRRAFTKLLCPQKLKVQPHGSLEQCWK
Method in brief: (§2)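 Rat cerebral cortex synaptosomes preloaded 30 min at 37 °C with L-[3H]histidine 0.4 μM in modified Krebs–Ringer, washed, then depolarized 2 min with 2 or 30 mM K+. Drugs and 1 μM histamine added 5 min before the stimulus. [3H]histamine measured by scintillation after purification; Ki by Cheng–Prusoff, mean ± SEM of at least three experiments.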

Histamine H3 receptor [3] = target: T1, Histamine H3 receptor; assay: In vitro […] against rat histamine H3 receptor; method in brief: as §2
Histamine H3 receptor [4] = target: T2, Histamine H3 receptor (Homo sapiens, UniProt Q9Y5N1); assay: (§3) Effect on specific [35S]GTP-gamma-S, Binding to HEK293 cell membranes expressing the human Histamine H3 receptor; type: functional
T2 sequence (Q9Y5N1 whole entry): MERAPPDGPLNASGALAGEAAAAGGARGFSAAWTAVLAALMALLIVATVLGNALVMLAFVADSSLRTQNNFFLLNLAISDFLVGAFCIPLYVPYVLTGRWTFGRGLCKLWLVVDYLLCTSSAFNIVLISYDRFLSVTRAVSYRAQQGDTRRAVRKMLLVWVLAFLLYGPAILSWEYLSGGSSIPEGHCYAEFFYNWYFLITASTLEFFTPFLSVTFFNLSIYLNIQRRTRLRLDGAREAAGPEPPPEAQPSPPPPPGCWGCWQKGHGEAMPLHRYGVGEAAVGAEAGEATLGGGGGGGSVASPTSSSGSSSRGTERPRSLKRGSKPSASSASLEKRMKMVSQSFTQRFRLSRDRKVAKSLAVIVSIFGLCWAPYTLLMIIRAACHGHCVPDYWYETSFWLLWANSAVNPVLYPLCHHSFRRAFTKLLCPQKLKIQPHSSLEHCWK
Method in brief: (§4)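 HEK293 cells stably transfected with human H3 receptor (selected with 2 mg/mL G418, maintained in 1 mg/mL). Membranes prepared in Tris/HCl 50 mM pH 7.5; 10–20 μg protein incubated 60 min at 20 °C with 0.1 nM [35S]GTPγS ± drug in Tris 50 mM, NaCl 100 mM, MgCl2 10 mM, GDP 10 μM.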

Histamine H3 receptor [5] = target: T2, Histamine H3 receptor; assay: as §3; type: functional; method in brief: as §4; remark: listed apart in the source

Chain of Histamine H2 receptor (P47747 whole entry): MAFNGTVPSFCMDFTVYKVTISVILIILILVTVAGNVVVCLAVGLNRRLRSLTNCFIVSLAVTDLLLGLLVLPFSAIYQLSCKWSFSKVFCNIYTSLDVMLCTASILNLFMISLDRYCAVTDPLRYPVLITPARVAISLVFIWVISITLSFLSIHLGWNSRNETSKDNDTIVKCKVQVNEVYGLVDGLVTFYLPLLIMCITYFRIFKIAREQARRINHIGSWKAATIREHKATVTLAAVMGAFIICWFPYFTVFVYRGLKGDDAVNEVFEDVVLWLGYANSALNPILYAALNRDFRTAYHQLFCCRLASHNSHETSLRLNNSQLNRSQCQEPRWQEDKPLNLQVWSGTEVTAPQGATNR

Row | SMILES | Kb (Histamine H2 receptor) | Kb (Histamine H3 receptor [1]) | Kb (Histamine H1 receptor) | ED50 (Mus musculus) | Ki (Histamine H3 receptor [2]) | Ki (Histamine H3 receptor [3]) | Intrinsic activity (Histamine H3 receptor [4]) | EC50 (Histamine H3 receptor [5])
1 | CCCCCCCCOCCCc1c[nH]cn1.O=C(O)/C=C\C(=O)O | 2.51 µM | 100 nM | 15.8 µM | > 10 mg/kg | – | – | – | –
2 | c1nc(COCC2CCCCC2)c[nH]1 | – | – | – | – | > 1000 nM | > 500 nM | – | –
3 | C=CCCCOCCCc1c[nH]cn1.O=C(O)C(=O)O | – | – | – | ≥ 10 mg/kg | – | 27 nM | – | –
4 | C=CCOCCCc1c[nH]cn1.O=C(O)C(=O)O | > 31.6 µM | – | > 316 µM | 0.33 mg/kg | 200 nM | 200 nM | 0.63 | 336 nM
5 | N#CCCOCCCc1c[nH]cn1.O=C(O)C(=O)O | – | – | – | 3.2 mg/kg | – | 674 nM | – | –
6 | CCCOCCCc1c[nH]cn1.O=C(O)C(=O)O | > 31.6 µM | – | > 31.6 µM | 1.8 mg/kg | 251 nM | 230 nM | – | –
7 | c1nc(COCC2CC3CCC2C3)c[nH]1 (stereo not given) | – | – | – | – | – | ~500 nM | – | –
8 | O=C(CCCOCCCc1c[nH]cn1)c1ccc(F)cc1.O=C(O)C(=O)O | – | – | – | 0.28 mg/kg | – | 14 nM | – | –
9 | O=C(COCCCc1c[nH]cn1)c1cccc([N+](=O)[O-])c1 | – | – | – | – | – | > 500 nM | – | –
10 | O=C(c1ccc(OCCCc2c[nH]cn2)cc1)C1CC1 [CIPROXIFAN] | – | – | – | 0.14 mg/kg | – | – | – | –
11 | S=C(NC1CCCCC1)N1CCC(c2cnc[nH]2)CC1 [THIOPERAMIDE] | – | – | – | 1 mg/kg | – | – | – | –
12 | CCCCCCCOCCCc1c[nH]cn1 | 2 µM | 15.8 nM | > 100 µM | – | 15.8 nM | – | – | –
13 | CCCCOCCCc1c[nH]cn1.O=C(O)/C=C\C(=O)O | – | – | – | > 10 mg/kg | – | 56 nM | 0.39 | 311 nM
14 | CC(C)(C)OCCc1c[nH]cn1.O=C(O)C(=O)O | – | – | – | > 10 mg/kg | – | > 500 nM | – | –
15 | O=C(O)/C=C\C(=O)O.c1nc(COCCC2CCCCC2)c[nH]1 | – | – | – | > 10 mg/kg | – | > 500 nM | – | –
16 | COCCOCCCc1c[nH]cn1 | – | – | – | – | – | ~400 nM | – | –

Row | SMILES | Kb (Histamine H2 receptor) | Kb (Histamine H3 receptor [1]) | Kb (Histamine H1 receptor) | ED50 (Mus musculus) | Ki (Histamine H3 receptor [2]) | Ki (Histamine H3 receptor [3]) | Intrinsic activity (Histamine H3 receptor [4]) | EC50 (Histamine H3 receptor [5])
17 | O=C(O)/C=C\C(=O)O.c1nc(CCCOCCCC2CCCCC2)c[nH]1 | 50.1 µM | – | 7.94 µM | 1 mg/kg | 20 nM | – | – | –
18 | c1nc(CCCOCCC2CCCCC2)c[nH]1 | – | – | – | – | 10 nM | 11 nM | – | –
19 | c1ccc(CC(COCCCc2c[nH]cn2)c2ccccc2)cc1 (stereo not given) | – | – | – | – | – | 184 nM | – | –
20 | c1ccc(C(OCCCc2cnc[nH]2)(c2ccccc2)c2ccccc2)cc1 | – | – | – | > 10 mg/kg | – | > 500 nM | – | –
21 | C#CCCCOCCCc1c[nH]cn1 | – | 316 nM | – | – | 39.8 nM | 38 nM | – | –
22 | O=C(O)/C=C\C(=O)O.c1nc(CCCOCCCC2CCCC2)c[nH]1 | 5.01 µM | 15.8 nM | 20 µM | 0.28 mg/kg | 6.31 nM | 7 nM | – | –
23 | COCCCc1c[nH]cn1.O=C(O)C(=O)O | > 31.6 µM | – | > 100 µM | ~10 mg/kg | 316 nM | 290 nM | – | –
24 | CC(C)(C)OCCCc1c[nH]cn1.O=C(O)/C=C\C(=O)O | > 31.6 µM | – | > 100 µM | 1.3 mg/kg | 126 nM | 120 nM | – | –
25 | CCCCCOCCCc1c[nH]cn1.O=C(O)/C=C\C(=O)O | > 31.6 µM | 63.1 nM | 20 µM | > 30 mg/kg | 31.6 nM | 33 nM | 0.47 | 97 nM
26 | CC(=O)CCOCCCc1c[nH]cn1 | – | – | – | – | – | 143 nM | – | –
27 | CCOCCCc1c[nH]cn1.O=C(O)C(=O)O | > 31.6 µM | – | > 100 µM | 0.26 mg/kg | – | – | – | –
28 | C#CCOCCCc1c[nH]cn1.O=C(O)C(=O)O | > 31.6 µM | – | > 316 µM | 0.57 mg/kg | 200 nM | 190 nM | 0.73 | 135 nM
29 | CCCCCCOCCCc1c[nH]cn1.O=C(O)/C=C\C(=O)O | 10 µM | 39.8 nM | 7.94 µM | > 30 mg/kg | 12.6 nM | 14 nM | 0.49 | 40 nM
30 | c1nc(COCCCC2CCCCC2)c[nH]1 | – | – | – | – | – | ≥ 500 nM | – | –
31 | O=C(COCCCc1c[nH]cn1)c1ccccc1.O=C(O)/C=C\C(=O)O | – | – | – | > 10 mg/kg | – | > 500 nM | – | –
32 | c1nc(CCCOCC2CC2)c[nH]1 | – | – | – | – | – | 167 nM | – | –
